The structures appear in SMILES notation. Active and inactive are the calls of the source. The rule behind the calls is not given here. Where only a bound is given, the exact number is not on record here.

The term IC50 denotes the concentration that inhibits the measured activity by half. A low value points to greater potency in that assay. One may read the LD50 as the dose expected to kill half of the subjects tested.

Data set [1] deals with HEK293. The data set can be described thus: Induction of cell cycle arrest in HEK293 cells assessed as accumulation at G2/M phase at 200 nM after 72 hrs by propidium iodide staining based flow cytometry (reference value: 21 +/- 2%). It counts as functional, Homo sapiens. Background: In flow cytometry, cells or beads pass a laser one at a time.
Data set [2] concerns HEK293. The data set can be described thus: Cytotoxicity against HEK293 cells after 72 hrs by MTT assay. It counts as functional, cell-based. As to conditions: Homo sapiens, HEK293, 72 h. An outline of the steps: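 Cells seeded at 3x10^5 cells/mL 24 h before assay (HEK293, AsPC-1 in DMEM; Jurkat, W1308 in RPMI-1640; 10% FCS, 2-ME). Tenfold dilutions from […] to 1 nM added; untreated cells as controls. 72 h incubation, MTT 250 µg/ml added for last 6 h, formazan dissolved in DMSO, OD read. IC50 from titration curves; inhibition index = 1 − OD(treated)/OD(control).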

The subject of data set [3] is ASPC1. The data set can be described thus: Induction of apoptosis in human AsPC1 cells assessed as cell fractionation level at 200 nM after 72 hrs by Hoechst 33342 and mitotracker red staining based confocal microscopy. It counts as functional. An outline of the steps:
(§1)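 AsPC-1 cells grown overnight on coverslips, then cultured 72 h with compound at various concentrations in complete medium. Hoechst 33342 and MitoTracker Red added for 1 h; cells fixed in 1% paraformaldehyde, mounted in Mowiol, and examined by confocal microscopy for nuclear and mitochondrial morphology.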

For data set [4], the system named is Jurkat. In words: Induction of cell cycle arrest in human Jurkat cells assessed as accumulation at G1 phase at 200 nM after 72 hrs by propidium iodide staining based flow cytometry (reference value: 72 +/ 4%). It counts as functional.
The test system of data set [5] is ASPC1. The data set can be described thus: Induction of cell cycle arrest in human AsPC1 cells assessed as accumulation at G2/M phase at 200 nM after 72 hrs by propidium iodide staining based flow cytometry (reference value: 34 +/ 3%). It counts as functional.
Data set [6] in a line: Growth inhibition of mouse W1308 cells at 100 uM after 72 hrs by MTT assay. It counts as functional. As to conditions: W1308, 72 h, read-out: GI. In general terms: Tetrazolium assays rely on reduction of a dye to a coloured formazan, in cell work by metabolically active cells.
For data set [7], the system named is Mus musculus. The data set can be described thus: Antitumor activity against mouse MMTV-Wnt-1 cells implanted in C57BL/6 mouse assessed as reduction in tumor volume at 0.4 mg/kg, iv once weekly for four weeks. It counts as functional, organism-based. Details: dose 0.4 mg/kg. An outline of the steps: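 C57BL/6 mice, 6–8 wk, inoculated subcutaneously with Wnt-1 tumor cells in 50 µl PBS into left inguinal fat pad under anesthesia. Treatment started at day 27 in mice with palpable tumors (n=7 per group). Compound in 200 µl saline given i.v. into orbital sinus at days 27, 34, 41, 48; controls received saline. Tumors measured by caliper twice weekly, volume (W²×L)/2. Study ended day 51.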

Data set [8] relates to ASPC1. In words: Induction of apoptosis in human AsPC1 cells assessed as mitochondria enlargement at 200 nM after 72 hrs by Hoechst 33342 and mitotracker red staining based confocal microscopy. It counts as functional, cell-based. A digest of the protocol:
as §1

The subject of data set [9] is Mus musculus. In words: (§2) Toxicity in ip dosed C57BL/6 mouse measured after 24 to 48 hrs. It counts as organism-based. As to conditions: mouse, in vivo. An outline of the steps: (§3)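 Acute toxicity: single doses given i.p. or i.v. to 6–8 wk C57BL/6 mice to determine LD100 and LD50; lethality observed 24–48 h after injection.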
Data set [10] is described as follows: as §2. The note with it: C57BL/6, mouse, in vivo. It counts as organism-based. An outline of the steps:
as §3

The nature of data set [11]: Induction of cell cycle arrest in mouse W1308 cells assessed as accumulation at G2/M phase at 200 nM after 72 hrs by propidium iodide staining based flow cytometry (reference value: 56 +/ 1%). It counts as functional.
The test system of data set [12] is Jurkat. In words: Induction of cell cycle arrest in human Jurkat cells assessed as accumulation at G2/M phase at 200 nM after 72 hrs by propidium iodide staining based flow cytometry (reference value: 27 +/ 2%). It counts as functional.
The nature of data set [13]: Induction of cell cycle arrest in mouse W1308 cells assessed as G1/G2 phase ratio at 200 nM after 72 hrs by propidium iodide staining based flow cytometry (reference value: 0.8). It counts as functional.
Data set [14] has as its system Mus musculus. The data set can be described thus: Toxicity in C57BL/6 mouse assessed as interphase microtubule de-stabilizing activity by measuring leakage of rhodamine through the gut at 1 mg/kg, iv co-administered with rhodamine B by fluorimetry. It counts as organism-based. More on the design: dose 1 mg/kg, route intravenous. As to conditions: in vivo. An outline of the steps: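 Intact mice, 6–8 wk, 3 per group; compound dissolved in DMSO at 20 mM, 4 µl diluted into 200 µl saline (1 mg/kg), mixed with 50 µl rhodamine B, single i.v. injection; controls DMSO plus rhodamine B. Killed 4 h later; organs cut, extracted in 0.3N acid in ethanol 2 h at 37 °C, centrifuged, supernatant fluorescence read with 540 nm filter.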

Consider `COc1cc2c(c(OC)c1OC)-c1cc3cc(CO)oc3cc1[C@@H](NC(C)=O)CC2`, for which the Activity is 72% in the data set on HEK293 [1]; 34% in the data set with Jurkat [4]; 72% in the data set on ASPC1 [5]; 80% in data set [11]; 62% with Jurkat [12]; “Toxic” with Mus musculus [14]. In addition, the IC50 with HEK293 [2] is under 20 nM. In addition, the result in the data set with ASPC1 [3] and with ASPC1 [8] was Active. The inhibition of growth at 100 µM in [6] turned out to be 60%. For the same compound, the “growth inhibition (GI)” value in the data set on Mus musculus [7] is “Active”. The compound further yielded an LD100 in the data set on Mus musculus [9] of 0.8 mg/kg. This compound came in with an LD50 in data set [10] of 0.3 mg/kg. Moreover, the Ratio in data set [13] is 0.2.
